ChEMBL document CHEMBL1133176, “3-Aryl-[1,2,4]triazino[4,3-a]benzimidazol-4(10H)-ones: tricyclic heteroaromatic derivatives as a new class of benzodiazepine receptor ligands” (J Med Chem, 2000)
Calls of active or inactive are those of the source. The rule behind the calls is not given here.

These molecules were tested against T1, GABA-A receptor; anion channel (Bos taurus) (UniProt P10063+P08220+P20237+P08219+P10064+P22300) (assay: (§1) Inhibition of [35S]-TBPS binding to GABA-A central Benzodiazepine Receptor of bovine cerebral cortex membranes). Details: concentration not given here.
Assay type: tissue-based
Parameters: concentration or dose not given beside the values
Summary of the method: (§2)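 [35S]TBPS binding run in the presence of GABA with compounds at 0.5 μM, on bovine brain membranes washed in Tris-citrate pH 7.4. […] Mean ± SE of three separate experiments.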
Molecule `O=C1CN=C(c2ccccc2Cl)c2cc([N+](=O)[O-])ccc2N1` has an inhibition of 100%. Work on `Cn1c2ccccc2n2c(=O)c(-c3ccccc3)nnc12` yielded an inhibition of 66%. Work on `CCOC(=O)c1ncn2c1CN(C)C(=O)c1cc(F)ccc1-2` [FLUMAZENIL] yielded an inhibition of 15%. `Oc1c(-c2ccco2)nnc2nc3ccccc3n12` gave an inhibition of 25%. `Oc1c(-c2ccccc2)nnc2nc3ccccc3n12` gave an inhibition of 35%. Work on `COc1ccc(-c2nnc3nc4ccccc4n3c2O)cc1` yielded an inhibition of 5%. Work on `Oc1ccc(-c2nnc3nc4ccccc4n3c2O)cc1` yielded an inhibition of 15%.

These molecules were tested on Mus musculus (assay: Dose required to antagonise the convulsant action of PTZ (80 mg/kg, sc) in 50% mice; No effect at a highest dose of 100 mg/kg). Details: not given.
Assay type: functional, organism-based
Parameters: dose 100 mg/kg
For `CCOC(=O)c1ncn2c1CN(C)C(=O)c1cc(F)ccc1-2` [FLUMAZENIL], the NE was “inactive”.

What follows are molecules tested on Mus musculus (assay: Dose required to antagonise the convulsant action of PTZ (80 mg/kg, sc) in 50% mice; No effect at a highest dose of 30 mg/kg). Details: not given.
Assay type: functional, organism-based
Parameters: dose 30 mg/kg
`COC(=O)c1cc2c(cn1)[nH]c1ccccc12` [BETA-CCM] was tested, and the NE was “inactive”.

These molecules were tested on Mus musculus (assay: Proconvulsant action measured as the dose required to induce convulsions in 50% of mice that had been previously given a subconvulsant dose of PTZ (40 mg/kg, sc); No effect at a highest dose of 250 mg/kg). Details: not given.
Assay type: functional, organism-based
Parameters: dose 250 mg/kg
Summary of the method: (§3)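 Mice pretreated with a subconvulsant PTZ dose of 40 mg/kg sc. The dose inducing convulsions in 50% of animals was determined, with compounds tested up to 250 mg/kg. Values are means of at least three determinations, with ≤20% variation between experiments.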
For `Cn1c2ccccc2n2c(=O)c(-c3ccccc3)nnc12`, the NE was “inactive”. With `Oc1c(-c2cccs2)nnc2nc3ccccc3n12` the NE was “inactive”. `Oc1c(-c2ccccc2)nnc2nc3ccccc3n12` was tested, and the NE was “inactive”.

These molecules were tested on Mus musculus (assay: Antagonism of Diazepam (2.5 mg/kg, ip) anticonvulsant effect in mice treated with PTZ (80 mg/kg, sc), No effect to 250 mg/kg dose). Details: not given.
Assay type: functional, organism-based
Parameters: dose 250 mg/kg
Summary of the method: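 Mice received diazepam 2.5 mg/kg ip plus convulsant PTZ 80 mg/kg sc. The dose of test compound that antagonizes the anticonvulsant effect of diazepam was determined, with a highest dose of 250 mg/kg. Values are means of at least three determinations.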
`Cn1c2ccccc2n2c(=O)c(-c3ccccc3)nnc12` was tested, and the NE was “inactive”. For `Oc1c(-c2cccs2)nnc2nc3ccccc3n12`, the NE was “inactive”. In the case of `Oc1c(-c2ccccc2)nnc2nc3ccccc3n12`, the NE is reported as “inactive”. For `COc1ccc(-c2nnc3nc4ccccc4n3c2O)cc1`, the NE was “inactive”.

These molecules were tested on Mus musculus (assay: Proconvulsant action measured as the dose required to induce convulsions in 50% of mice that had been previously given a subconvulsant dose of PTZ (40 mg/kg, sc)). Details: not given.
Assay type: functional
Summary of the method: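 Proconvulsant test in mice pretreated with subconvulsant PTZ 40 mg/kg sc; value is the dose inducing convulsions in 50% of animals. Highest test dose 250 mg/kg; means of at least three determinations, ≤20% difference between experiments.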
In the case of `COC(=O)c1cc2c(cn1)[nH]c1ccccc12` [BETA-CCM], the Proconvulsant action is reported as 19.4.

The molecules below were run on Mus musculus (assay: Antagonism of Diazepam (2.5 mg/kg, ip) anticonvulsant effect in mice treated with PTZ (80 mg/kg, sc)). Details: not given.
Assay type: functional
Summary of the method: (§4)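 Mice; anticonvulsant value is the dose protecting 50% of animals from convulsions caused by PTZ 80 mg/kg sc; diazepam antagonism measured as dose reversing the anticonvulsant effect of diazepam 2.5 mg/kg ip in mice given PTZ 80 mg/kg sc. Top test dose 250 mg/kg; means of at least three determinations (≤20% between-experiment difference).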
`COC(=O)c1cc2c(cn1)[nH]c1ccccc12` [BETA-CCM] showed a Diazepam antagonism of 0.02. Molecule `CCOC(=O)c1ncn2c1CN(C)C(=O)c1cc(F)ccc1-2` [FLUMAZENIL] has a Diazepam antagonism of 0.3.

Each molecule was assayed against T1, GABA-A receptor; anion channel (Bos taurus) (assay: Relative binding to GABA-A receptor in the presence and absence of GABA (GABA shift), Ki(-GABA)/Ki(+GABA)). Details: not given.
Assay type: protein-complex assay
Summary of the method: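 Bovine brain membranes, frozen-thawed and washed in 50 mM Tris-citrate pH 7.4, used for displacement of radiolabeled antagonist [3H]Ro 15-1788. Ki reported as mean ± SEM of three determinations. GABA ratio taken as Ki without GABA divided by Ki with GABA.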
Molecule `Oc1c(-c2ccsc2)nnc2nc3ccccc3n12` has a GABA ratio of 1.2. For `Cn1c2ccccc2n2c(=O)c(-c3ccccc3)nnc12`, the GABA ratio was 1.7. For `CCOC(=O)c1ncn2c1CN(C)C(=O)c1cc(F)ccc1-2` [FLUMAZENIL], the GABA ratio was 0.9. `Oc1ccc(-c2nnc3nc4ccccc4n3c2O)cc1O` was tested, and the GABA ratio was 1.2. `Oc1c(-c2ccco2)nnc2nc3ccccc3n12` showed a GABA ratio of 0.98. In the case of `Cc1ccc(-c2nnc3nc4ccccc4n3c2O)s1`, the GABA ratio is reported as 0.96. Molecule `Oc1c(-c2cccs2)nnc2nc3ccccc3n12` has a GABA ratio of 0.97. Molecule `Oc1c(-c2ccccc2)nnc2nc3ccccc3n12` has a GABA ratio of 1.2. `COc1ccc(-c2nnc3nc4ccccc4n3c2O)cc1` gave a GABA ratio of 1.25. Work on `Oc1ccc(-c2nnc3nc4ccccc4n3c2O)cc1` yielded a GABA ratio of 0.87.

What follows are molecules tested against T1, GABA-A receptor; anion channel (Bos taurus) (assay: Inhibition of […] [3H]- Ro.15-1788 binding to benzodiazepine receptors in bovine brain membrane.). Details: not given.
Assay type: cell membranes
Work on `COc1ccc(-c2nnc3nc4ccccc4n3c2O)cc1OC` yielded an inhibition of 17%. `Oc1c(-c2ccsc2)nnc2nc3ccccc3n12` gave an inhibition of 85%. Work on `Cn1c2ccccc2n2c(=O)c(-c3ccc(Cl)cc3)nnc12` yielded an inhibition of 30%. Molecule `Cn1c2ccccc2n2c(=O)c(-c3ccccc3)nnc12` has an inhibition of 92%. With `Cc1ccc(-c2nnc3nc4ccccc4n3c2O)cc1` the inhibition was 56%. With `Oc1ccc(-c2nnc3nc4ccccc4n3c2O)cc1O` the inhibition was 99%. `COc1ccc(-c2nnc3n(C)c4ccccc4n3c2=O)cc1` was tested, and the inhibition was 53%. With `Cn1c2ccccc2n2c(=O)c(-c3cccs3)nnc12` the inhibition was 63%. With `Oc1c(-c2ccco2)nnc2nc3ccccc3n12` the inhibition was 93%. `Cn1c2ccccc2n2c(=O)c(-c3ccco3)nnc12` showed an inhibition of 68%. For `Cc1ccc(-c2nnc3nc4ccccc4n3c2O)s1`, the inhibition was 83%. In the case of `Oc1c(-c2cccs2)nnc2nc3ccccc3n12`, the inhibition is reported as 99%. `Oc1c(-c2ccccc2)nnc2nc3ccccc3n12` was tested, and the inhibition was 97%. For `COc1ccc(-c2nnc3nc4ccccc4n3c2O)cc1`, the inhibition was 89%. With `Oc1cnnc2nc3ccccc3n12` the inhibition was 11%. Molecule `Cc1nnc2nc3ccccc3n2c1O` has an inhibition of 26%. `Oc1ccc(-c2nnc3nc4ccccc4n3c2O)cc1` gave an inhibition of 99%. `Oc1c(-c2ccc(Cl)cc2)nnc2nc3ccccc3n12` was tested, and the inhibition was 34%.

The molecules below were run on Mus musculus (assay: Dose required to antagonise the convulsant action of PTZ (80 mg/kg, sc) in 50% mice; No effect at a highest dose of 250 mg/kg). Details: not given.
Assay type: functional, organism-based
Parameters: dose 250 mg/kg
With `Oc1c(-c2cccs2)nnc2nc3ccccc3n12` the NE was “inactive”. With `Oc1c(-c2ccccc2)nnc2nc3ccccc3n12` the NE was “inactive”. `COc1ccc(-c2nnc3nc4ccccc4n3c2O)cc1` was tested, and the NE was “inactive”.

What follows are molecules tested against GABA-A receptor; anion channel (assay: Displacement of [3H]- Ro.15-1788 from GABA-A central Benzodiazepine receptor (BzR) of Bovine cerebral cortex membrane). Details: not given.
Assay type: tissue-based, Bos taurus
With `Oc1c(-c2ccsc2)nnc2nc3ccccc3n12` the Ki was 107 nM. `Cn1c2ccccc2n2c(=O)c(-c3ccccc3)nnc12` showed a Ki of 860 nM. Molecule `CCOC(=O)c1ncn2c1CN(C)C(=O)c1cc(F)ccc1-2` [FLUMAZENIL] has a Ki of 0.09 nM. With `Oc1ccc(-c2nnc3nc4ccccc4n3c2O)cc1O` the Ki was 170 nM. Work on `Oc1c(-c2ccco2)nnc2nc3ccccc3n12` yielded a Ki of 56 nM. For `Cc1ccc(-c2nnc3nc4ccccc4n3c2O)s1`, the Ki was 115 nM. `Oc1c(-c2cccs2)nnc2nc3ccccc3n12` showed a Ki of 13 nM. `Oc1c(-c2ccccc2)nnc2nc3ccccc3n12` was tested, and the Ki was 53 nM. With `COc1ccc(-c2nnc3nc4ccccc4n3c2O)cc1` the Ki was 44 nM. Molecule `Oc1ccc(-c2nnc3nc4ccccc4n3c2O)cc1` has a Ki of 74 nM.

What follows are molecules tested against T1, GABA-A receptor; anion channel (Bos taurus) (assay: as §1). Details: concentration not given here.
Assay type: tissue-based
Summary of the method: as §2
In the case of `Oc1c(-c2cccs2)nnc2nc3ccccc3n12`, the inhibition is reported as 28%.

What follows are molecules tested on Mus musculus (assay: Proconvulsant action measured as the dose required to induce convulsions in 50% of mice that had been previously given a subconvulsant dose of PTZ (40 mg/kg, sc); No effect at a hieghst dose of 250 mg/kg). Details: not given.
Assay type: functional, organism-based
Parameters: dose 250 mg/kg
Summary of the method: as §3
In the case of `COc1ccc(-c2nnc3nc4ccccc4n3c2O)cc1`, the NE is reported as “inactive”.

These molecules were tested on Mus musculus (assay: Proconvulsant action measured as the dose required to induce convulsions in 50% of mice that had been previously given a subconvulsant dose of PTZ (40 mg/kg, sc); No effect at a highest dose of 100 mg/kg). Details: not given.
Assay type: functional, organism-based
Parameters: dose 100 mg/kg
With `CCOC(=O)c1ncn2c1CN(C)C(=O)c1cc(F)ccc1-2` [FLUMAZENIL] the NE was “inactive”.

The molecules below were run on Mus musculus (assay: Dose required by the compound in vivo to antagonise the convulsant action of PTZ (80 mg/kg, sc) in 50 % mice). Details: not given.
Assay type: functional
Summary of the method: as §4
Molecule `CN1C(=O)CN=C(c2ccccc2)c2cc(Cl)ccc21` [DIAZEPAM] has an ED50 of 0.4 mg/kg. Work on `Cn1c2ccccc2n2c(=O)c(-c3ccccc3)nnc12` yielded an ED50 of 60 mg/kg.
